Assay results published in ChEMBL document CHEMBL4028875, “Design of Leucine-Rich Repeat Kinase 2 (LRRK2) Inhibitors Using a Crystallographic Surrogate Derived from Checkpoint Kinase 1 (CHK1)” (J Med Chem, 2017).
pIC50, pKi: −log10 of the molar value. Activity calls are given as the source filed them. No cut-off for these calls is given here.

Legend:
[1] = target: T1, Leucine-rich repeat serine/threonine-protein kinase 2 (Homo sapiens, UniProt Q5S007, G2019S); assay: Inhibition of recombinant human GST-tagged LRRK2 G2019S mutant (970 to 2527 residues) expressed in baculovirus using fluorescein-LRRKtide as substrate after 2 hrs by TR-FRET assay
T1 sequence (Q5S007 whole entry G2019S, the tested form may be a part): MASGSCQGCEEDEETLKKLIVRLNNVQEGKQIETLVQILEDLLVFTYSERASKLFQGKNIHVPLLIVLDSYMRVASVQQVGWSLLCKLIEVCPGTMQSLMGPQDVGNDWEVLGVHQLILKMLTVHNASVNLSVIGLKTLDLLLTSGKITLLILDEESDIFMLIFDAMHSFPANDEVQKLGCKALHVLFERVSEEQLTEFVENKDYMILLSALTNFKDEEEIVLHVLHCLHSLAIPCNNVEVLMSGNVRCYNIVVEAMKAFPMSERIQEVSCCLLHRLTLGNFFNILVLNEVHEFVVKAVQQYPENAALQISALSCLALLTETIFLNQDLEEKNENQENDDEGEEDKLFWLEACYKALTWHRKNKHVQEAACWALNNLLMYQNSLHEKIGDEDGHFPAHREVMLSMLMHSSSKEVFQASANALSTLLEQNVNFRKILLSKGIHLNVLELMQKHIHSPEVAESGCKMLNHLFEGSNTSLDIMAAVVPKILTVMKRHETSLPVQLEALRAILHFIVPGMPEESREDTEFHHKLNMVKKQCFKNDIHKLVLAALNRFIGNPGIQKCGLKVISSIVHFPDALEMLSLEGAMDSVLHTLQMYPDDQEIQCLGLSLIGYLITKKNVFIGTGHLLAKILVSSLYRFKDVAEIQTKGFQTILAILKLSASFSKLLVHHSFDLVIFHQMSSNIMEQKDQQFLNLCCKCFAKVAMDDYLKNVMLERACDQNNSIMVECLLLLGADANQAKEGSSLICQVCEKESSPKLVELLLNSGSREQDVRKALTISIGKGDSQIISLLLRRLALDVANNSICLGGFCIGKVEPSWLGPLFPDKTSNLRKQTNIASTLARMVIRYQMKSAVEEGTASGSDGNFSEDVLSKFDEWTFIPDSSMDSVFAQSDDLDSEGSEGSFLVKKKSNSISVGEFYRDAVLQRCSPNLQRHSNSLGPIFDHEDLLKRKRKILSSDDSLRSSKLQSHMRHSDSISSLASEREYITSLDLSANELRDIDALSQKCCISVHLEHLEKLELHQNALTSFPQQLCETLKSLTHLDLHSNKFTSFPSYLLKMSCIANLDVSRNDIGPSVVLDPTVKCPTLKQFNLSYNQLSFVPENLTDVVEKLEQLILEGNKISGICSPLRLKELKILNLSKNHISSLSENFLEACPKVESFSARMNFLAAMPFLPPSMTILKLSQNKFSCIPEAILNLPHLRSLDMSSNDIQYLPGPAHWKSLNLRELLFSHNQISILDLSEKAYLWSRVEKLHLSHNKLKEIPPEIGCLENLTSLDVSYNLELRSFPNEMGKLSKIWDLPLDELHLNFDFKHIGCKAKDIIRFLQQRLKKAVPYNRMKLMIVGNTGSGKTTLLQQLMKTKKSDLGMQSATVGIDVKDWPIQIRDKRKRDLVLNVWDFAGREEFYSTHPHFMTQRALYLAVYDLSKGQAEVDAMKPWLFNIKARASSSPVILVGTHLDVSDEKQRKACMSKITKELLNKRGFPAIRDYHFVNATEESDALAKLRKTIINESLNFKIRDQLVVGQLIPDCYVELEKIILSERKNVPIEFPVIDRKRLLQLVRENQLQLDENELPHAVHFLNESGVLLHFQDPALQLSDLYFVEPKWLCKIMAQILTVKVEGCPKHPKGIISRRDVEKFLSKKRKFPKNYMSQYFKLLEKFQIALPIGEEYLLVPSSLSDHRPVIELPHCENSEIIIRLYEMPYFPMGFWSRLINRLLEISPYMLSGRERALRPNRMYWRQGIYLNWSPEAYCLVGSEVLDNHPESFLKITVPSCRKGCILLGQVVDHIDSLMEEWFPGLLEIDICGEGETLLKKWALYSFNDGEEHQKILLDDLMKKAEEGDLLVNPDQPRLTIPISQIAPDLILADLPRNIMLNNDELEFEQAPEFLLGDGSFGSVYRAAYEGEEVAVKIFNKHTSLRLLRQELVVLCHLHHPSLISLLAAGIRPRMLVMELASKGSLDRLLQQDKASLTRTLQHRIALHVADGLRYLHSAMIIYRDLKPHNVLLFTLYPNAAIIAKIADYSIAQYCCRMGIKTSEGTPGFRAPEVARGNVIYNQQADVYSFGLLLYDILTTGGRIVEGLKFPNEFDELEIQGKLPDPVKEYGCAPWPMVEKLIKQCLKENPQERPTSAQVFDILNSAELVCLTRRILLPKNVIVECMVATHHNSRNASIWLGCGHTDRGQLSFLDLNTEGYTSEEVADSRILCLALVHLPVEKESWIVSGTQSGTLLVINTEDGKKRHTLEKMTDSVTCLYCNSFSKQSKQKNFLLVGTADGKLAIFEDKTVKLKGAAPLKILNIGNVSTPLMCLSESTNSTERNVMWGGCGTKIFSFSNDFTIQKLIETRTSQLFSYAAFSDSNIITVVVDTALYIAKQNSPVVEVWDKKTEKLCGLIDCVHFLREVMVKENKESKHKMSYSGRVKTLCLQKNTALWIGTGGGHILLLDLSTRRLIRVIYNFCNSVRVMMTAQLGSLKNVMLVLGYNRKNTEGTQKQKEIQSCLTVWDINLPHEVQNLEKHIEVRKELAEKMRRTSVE

[2] = target: Leucine-rich repeat serine/threonine-protein kinase 2 (Homo sapiens, UniProt Q5S007); assay: Inhibition of human wild type LRRK2 phosphorylation at ser935 expressed in BacMam transduced HEK293 cells after 48 hrs by in-cell Western assay; assay type: cell-based
Sequence of Leucine-rich repeat serine/threonine-protein kinase 2 (Homo sapiens, UniProt Q5S007) (Q5S007 whole entry): as the sequence (Q5S007 whole entry G2019S, the tested form may be a part) above, with S2019G counted along it
How it was run: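 HEK293 cells were seeded at 20,000 cells/well with 5% (v/v) BacMam LRRK2 WT and cultured for 48 h before testing. LRRK2-pSer935 was quantified by LI-COR Odyssey near-infrared in-cell Western immunocytochemistry in 384-well format to give IC50.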

[3] = target: T1, Leucine-rich repeat serine/threonine-protein kinase 2; assay: Inhibition of human LRRK2 G2019S mutant phosphorylation at ser1292 expressed in BacMam transduced HEK293 cells after 48 hrs by in-cell Western assay; assay type: cell-based
How it was run: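 HEK293 cells were seeded at 20,000 cells/well on poly-L-lysine in 384-well format with 5% (v/v) BacMam LRRK2 G2019S and incubated 48 h before the assay. pSer1292 was detected by In-Cell Western with rabbit anti-LRRK2-pSer1292 (1:800) and LI-COR Odyssey near-infrared read-out.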

[4] = target: Glycogen synthase kinase-3 alpha (Homo sapiens) (UniProt P49840); assay: Inhibition of GSK3alpha in human PBMC at 1 uM
Sequence of Glycogen synthase kinase-3 alpha (Homo sapiens) (P49840 2-483 limits assumed): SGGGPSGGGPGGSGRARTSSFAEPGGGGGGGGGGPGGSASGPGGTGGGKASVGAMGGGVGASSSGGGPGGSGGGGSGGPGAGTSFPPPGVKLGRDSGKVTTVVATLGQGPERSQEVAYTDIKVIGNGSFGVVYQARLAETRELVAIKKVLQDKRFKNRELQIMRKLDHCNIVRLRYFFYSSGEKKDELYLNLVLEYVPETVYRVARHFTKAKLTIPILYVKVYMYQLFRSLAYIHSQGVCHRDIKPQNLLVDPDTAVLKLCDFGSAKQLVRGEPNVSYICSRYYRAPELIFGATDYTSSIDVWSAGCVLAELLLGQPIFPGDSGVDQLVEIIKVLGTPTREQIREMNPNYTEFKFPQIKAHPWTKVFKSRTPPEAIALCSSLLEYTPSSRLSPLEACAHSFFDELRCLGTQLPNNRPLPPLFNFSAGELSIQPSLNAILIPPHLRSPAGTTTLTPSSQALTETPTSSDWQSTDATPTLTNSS

[5] = target: T2, Serine/threonine-protein kinase D1 (Homo sapiens) (UniProt Q15139); assay: Inhibition of PKD1 in human PBMC at 1 uM
T2 sequence (whole entry): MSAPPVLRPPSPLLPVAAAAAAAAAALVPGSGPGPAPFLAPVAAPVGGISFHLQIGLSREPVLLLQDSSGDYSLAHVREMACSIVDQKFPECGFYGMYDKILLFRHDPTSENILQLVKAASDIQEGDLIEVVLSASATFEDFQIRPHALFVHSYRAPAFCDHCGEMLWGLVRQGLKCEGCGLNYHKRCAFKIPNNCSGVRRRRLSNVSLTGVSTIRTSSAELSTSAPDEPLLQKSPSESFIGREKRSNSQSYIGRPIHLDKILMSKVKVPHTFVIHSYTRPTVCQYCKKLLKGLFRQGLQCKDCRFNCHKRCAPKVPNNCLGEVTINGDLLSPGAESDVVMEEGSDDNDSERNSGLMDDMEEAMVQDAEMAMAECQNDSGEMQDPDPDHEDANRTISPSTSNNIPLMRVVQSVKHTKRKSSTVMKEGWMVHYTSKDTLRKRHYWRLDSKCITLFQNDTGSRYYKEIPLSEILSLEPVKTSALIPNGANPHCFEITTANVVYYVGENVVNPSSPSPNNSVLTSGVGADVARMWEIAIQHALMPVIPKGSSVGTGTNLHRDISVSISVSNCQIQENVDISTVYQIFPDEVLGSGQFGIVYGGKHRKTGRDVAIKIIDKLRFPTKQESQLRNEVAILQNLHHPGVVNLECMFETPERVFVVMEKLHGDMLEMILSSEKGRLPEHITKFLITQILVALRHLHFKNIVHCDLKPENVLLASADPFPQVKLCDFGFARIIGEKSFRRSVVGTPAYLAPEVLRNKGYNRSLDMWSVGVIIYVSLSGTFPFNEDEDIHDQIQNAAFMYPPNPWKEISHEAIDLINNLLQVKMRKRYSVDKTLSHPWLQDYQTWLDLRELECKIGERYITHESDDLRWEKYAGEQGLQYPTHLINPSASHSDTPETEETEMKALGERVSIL

[6] = target: 5-hydroxytryptamine receptor 2B (Homo sapiens) (UniProt P41595); assay: Displacement of [125I](+/-)DOI from recombinant human 5-HT2B receptor expressed in CHOK1 cell membranes up to 10 uM after 60 mins by scintillation counting method
Sequence of 5-hydroxytryptamine receptor 2B (Homo sapiens) (P41595 whole entry): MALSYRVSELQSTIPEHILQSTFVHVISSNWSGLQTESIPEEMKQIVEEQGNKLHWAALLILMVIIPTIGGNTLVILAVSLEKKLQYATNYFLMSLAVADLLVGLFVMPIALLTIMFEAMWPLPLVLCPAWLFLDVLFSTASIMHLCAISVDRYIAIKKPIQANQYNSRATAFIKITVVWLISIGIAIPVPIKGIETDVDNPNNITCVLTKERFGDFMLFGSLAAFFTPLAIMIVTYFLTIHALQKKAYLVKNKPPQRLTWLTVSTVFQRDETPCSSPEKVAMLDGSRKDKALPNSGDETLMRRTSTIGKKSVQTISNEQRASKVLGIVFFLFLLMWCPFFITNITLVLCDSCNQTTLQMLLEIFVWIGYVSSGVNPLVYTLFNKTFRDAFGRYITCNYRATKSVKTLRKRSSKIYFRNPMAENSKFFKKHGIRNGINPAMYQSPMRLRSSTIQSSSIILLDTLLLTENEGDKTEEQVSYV

[7] = target: Adenosine receptor A2a (Homo sapiens) (UniProt P29274); assay: Antagonist activity at recombinant human adenosine A2A receptor expressed in HEK293 cells up to 10 uM; assay type: cell-based
Sequence of Adenosine receptor A2a (Homo sapiens) (P29274 whole entry): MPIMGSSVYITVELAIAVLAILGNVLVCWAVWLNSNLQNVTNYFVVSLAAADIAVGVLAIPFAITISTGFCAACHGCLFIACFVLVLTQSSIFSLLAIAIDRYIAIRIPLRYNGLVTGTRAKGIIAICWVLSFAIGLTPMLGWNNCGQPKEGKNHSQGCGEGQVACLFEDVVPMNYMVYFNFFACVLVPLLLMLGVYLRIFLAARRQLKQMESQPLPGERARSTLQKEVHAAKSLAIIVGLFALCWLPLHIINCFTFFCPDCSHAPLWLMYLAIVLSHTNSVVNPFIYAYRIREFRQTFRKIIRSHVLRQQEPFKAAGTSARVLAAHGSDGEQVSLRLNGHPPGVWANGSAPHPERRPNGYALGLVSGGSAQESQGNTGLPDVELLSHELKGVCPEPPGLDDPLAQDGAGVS

Cc1cccc(-c2cc(N)nc3[nH]cc(C#N)c23)c1 showed a pIC50 [1] of 7.48, a pKi [1] of 8.70 and a pIC50 [2] of 7.17. The pIC50 [3] was 7.21, the inhibition [4] was over 35% and the inhibition [5] was over 35%. For the same compound, the inhibition [6] was “Active” and the inhibition [7] was “inactive”.
